Several values for one entry are separate records, joined by “and”; a condition that tells them apart may be missing. Equal values may be shown once.
Test system: Fibroblast
Assay: Multiplex assay against human fibroblast
Type: toxicity, cell-based
Outline: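 Values for tubulin, mitochondrial-mass and membrane-permeability phenotypes are per cents of cells with healthy nuclei. These cells were identified by CellPathfinder machine-learning gating of live cells that had been stained at seeding with Hoechst33342, BioTracker Green Microtubule Cytoskeleton Dye, MitoTracker Red and Annexin V Alexa Fluor 680 and imaged on a CQ1 microscope at 37°C and 5% CO2 after compound addition. The gating first set Hoechst high-intensity objects apart from normal cells, then split normal cells into healthy, pyknosed or fragmented nuclei, and pyknosed cells into mitotic or apoptotic.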

[1] = 12 h, 1 µM, compound concentration 1 uM
[2] = 12 h, 10 µM, compound concentration 10 uM
[3] = 24 h, 1 µM, compound concentration 1 uM
[4] = 24 h, 10 µM, compound concentration 10 uM
[5] = 48 h, 1 µM, compound concentration 1 uM
[6] = 48 h, 10 µM, compound concentration 10 uM

CCc1nn2c(C)cc(C)nc2c1Cc1ccc(-c2nnc(C3CCNCC3)o2)cc1
Population Apoptotic (%) [1]: 34% and 45% | Population Fragmented Nuclei (%) [1]: 17% and 19% | Population Healthy Nuclei (%) [1]: 63% and 46% | Population Hoechst High Intensity Objects (%) [1]: 2% and 6% | Population Membrane Permeable-Phenotype (%) [1]: 2% | Population Mitochondria Different-Phenotype (%) [1]: 5% and 13% | Population Mitotic Cells (%) [1]: 65% and 54% | Population Normal (%) [1]: 97% and 93% | Population Pyknosed Nuclei (%) [1]: 19% and 33% | Population Tubulin-Different-Phenotype (%) [1]: 35% and 62% | Total Cell Count [1]: 153 and 167 | Population Fragmented Nuclei (%) [2]: 19% and 38% | Population Healthy Nuclei (%) [2]: 62% and 44% | Population Hoechst High Intensity Objects (%) [2]: 5% and 3% | Population Membrane Permeable-Phenotype (%) [2]: 0% and 5% | Population Mitochondria Different-Phenotype (%) [2]: 19% and 14% | Population Mitotic Cells (%) [2]: 48% and 85% | Population Normal (%) [2]: 94% and 96% | Population Pyknosed Nuclei (%) [2]: 18% and 17% | Population Tubulin-Different-Phenotype (%) [2]: 72% and 79% | Total Cell Count [2]: 188 and 162 | Population Apoptotic (%) [3]: 52% and 56% | Population Fragmented Nuclei (%) [3]: 17% and 26% | Population Healthy Nuclei (%) [3]: 68% and 49% | Population Hoechst High Intensity Objects (%) [3]: 1% and 7% | Population Membrane Permeable-Phenotype (%) [3]: 0% and 6% | Population Mitotic Cells (%) [3]: 47% and 43% | Population Normal (%) [3]: 98% and 92% | Population Pyknosed Nuclei (%) [3]: 13% and 23% | Population Tubulin-Different-Phenotype (%) [3]: 35% and 65% | Total Cell Count [3]: 153 and 177 | Population Apoptotic (%) [4]: 53% and 56% | Population Fragmented Nuclei (%) [4]: 17% and 40% | Population Healthy Nuclei (%) [4]: 64% and 42% | Population Hoechst High Intensity Objects (%) [4]: 9% and 3% | Population Membrane Permeable-Phenotype (%) [4]: 0% and 11% | Population Mitochondria Different-Phenotype (%) [4]: 22% and 16% | Population Mitotic Cells (%) [4]: 46% and 44% | Population Normal (%) [4]: 90% and 96% | Population Pyknosed Nuclei (%) [4]: 17% | Population Tubulin-Different-Phenotype (%) [4]: 79% and 80% | Total Cell Count [4]: 185 and 151 | Population Apoptotic (%) [5]: 76% and 62% | Population Fragmented Nuclei (%) [5]: 21% and 30% | Population Healthy Nuclei (%) [5]: 70% and 54% | Population Hoechst High Intensity Objects (%) [5]: 4% | Population Membrane Permeable-Phenotype (%) [5]: 1% and 3% | Population Mitochondria Different-Phenotype (%) [5]: 2% and 12% | Population Mitotic Cells (%) [5]: 23% and 37% | Population Normal (%) [5]: 95% | Population Pyknosed Nuclei (%) [5]: 7% and 14% | Population Tubulin-Different-Phenotype (%) [5]: 32% and 54% | Total Cell Count [5]: 172 and 168 | Population Apoptotic (%) [6]: 84% and 54% | Population Fragmented Nuclei (%) [6]: 23% and 45% | Population Healthy Nuclei (%) [6]: 62% and 47% | Population Hoechst High Intensity Objects (%) [6]: 9% and 2% | Population Membrane Permeable-Phenotype (%) [6]: 0% and 2% | Population Mitochondria Different-Phenotype (%) [6]: 16% and 17% | Population Mitotic Cells (%) [6]: 15% and 45% | Population Normal (%) [6]: 90% and 97% | Population Pyknosed Nuclei (%) [6]: 13% and 7% | Population Tubulin-Different-Phenotype (%) [6]: 73% and 78% | Total Cell Count [6]: 208 and 161

CSc1ccccc1N1CCN(CCCCCC(=O)NC2CCCc3ccccc32)CC1.Cl (stereo not drawn)
Population Apoptotic (%) [1]: 37% and 50% | Population Fragmented Nuclei (%) [1]: 26% and 32% | Population Healthy Nuclei (%) [1]: 49% and 41% | Population Hoechst High Intensity Objects (%) [1]: 6% and 2% | Population Membrane Permeable-Phenotype (%) [1]: 1% and 9% | Population Mitochondria Different-Phenotype (%) [1]: 15% and 7% | Population Mitotic Cells (%) [1]: 62% and 50% | Population Normal (%) [1]: 93% and 97% | Population Pyknosed Nuclei (%) [1]: 24% and 25% | Population Tubulin-Different-Phenotype (%) [1]: 65% and 74% | Total Cell Count [1]: 126 and 135 | Population Apoptotic (%) [2]: 58% and 66% | Population Fragmented Nuclei (%) [2]: 25% and 34% | Population Healthy Nuclei (%) [2]: 57% and 50% | Population Hoechst High Intensity Objects (%) [2]: 5% | Population Membrane Permeable-Phenotype (%) [2]: 0% | Population Mitochondria Different-Phenotype (%) [2]: 78% and 36% | Population Mitotic Cells (%) [2]: 41% and 33% | Population Normal (%) [2]: 94% | Population Pyknosed Nuclei (%) [2]: 17% and 14% | Population Tubulin-Different-Phenotype (%) [2]: 95% and 92% | Total Cell Count [2]: 220 and 242 | Population Apoptotic (%) [3]: 52% and 37% | Population Fragmented Nuclei (%) [3]: 29% and 33% | Population Healthy Nuclei (%) [3]: 52% and 43% | Population Hoechst High Intensity Objects (%) [3]: 6% and 3% | Population Membrane Permeable-Phenotype (%) [3]: 0% and 3% | Population Mitochondria Different-Phenotype (%) [3]: 21% and 11% | Population Mitotic Cells (%) [3]: 47% and 62% | Population Normal (%) [3]: 93% and 96% | Population Pyknosed Nuclei (%) [3]: 18% and 23% | Population Tubulin-Different-Phenotype (%) [3]: 40% and 64% | Total Cell Count [3]: 133 and 130 | Population Apoptotic (%) [4]: 90% and 66% | Population Fragmented Nuclei (%) [4]: 22% and 33% | Population Healthy Nuclei (%) [4]: 66% and 56% | Population Hoechst High Intensity Objects (%) [4]: 7% and 3% | Population Membrane Permeable-Phenotype (%) [4]: 0% | Population Mitochondria Different-Phenotype (%) [4]: 81% and 51% | Population Normal (%) [4]: 92% and 96% | Population Pyknosed Nuclei (%) [4]: 11% and 9% | Population Tubulin-Different-Phenotype (%) [4]: 98% and 90% | Total Cell Count [4]: 211 and 258 | Population Apoptotic (%) [5]: 61% and 44% | Population Fragmented Nuclei (%) [5]: 26% and 33% | Population Healthy Nuclei (%) [5]: 56% and 45% | Population Hoechst High Intensity Objects (%) [5]: 6% and 1% | Population Membrane Permeable-Phenotype (%) [5]: 2% and 0% | Population Mitochondria Different-Phenotype (%) [5]: 17% and 12% | Population Mitotic Cells (%) [5]: 38% and 56% | Population Normal (%) [5]: 93% and 98% | Population Pyknosed Nuclei (%) [5]: 17% and 20% | Population Tubulin-Different-Phenotype (%) [5]: 69% and 64% | Total Cell Count [5]: 132 and 124 | Population Apoptotic (%) [6]: 91% and 68% | Population Fragmented Nuclei (%) [6]: 25% and 38% | Population Healthy Nuclei (%) [6]: 61% and 53% | Population Hoechst High Intensity Objects (%) [6]: 8% and 4% | Population Membrane Permeable-Phenotype (%) [6]: 0% and 2% | Population Mitochondria Different-Phenotype (%) [6]: 82% and 33% | Population Normal (%) [6]: 91% and 95% | Population Pyknosed Nuclei (%) [6]: 12% and 8% | Population Tubulin-Different-Phenotype (%) [6]: 97% and 83% | Total Cell Count [6]: 195 and 281

From ChEMBL document CHEMBL5724801, “EUbOPEN Chemogenomics Library - Multiplex” (2024)
